# Assay outcomes (PubChem)
# APP 5'UTR act: activators of APP 5'UTR luciferase reporter, primary screen, SH-SY5Y cells; activation, % at 2 µM; SH-SY5Y APP 5'UTR luciferase reporter, luminescence; zero percent = DMSO vehicle wells; actives 1% (n = 190,000);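 active = activation above a set limit, based on mean plus 3 SD of controls, cut at about 140% in these data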
# TRAIL sens C8: viability loss with TRAIL in NB7+C8 cells, primary screen, TRAIL sensitizer project, cell-based, ATPlite luminescence. inhibition (viability loss, TRAIL sensitization), % at 10 µM. actives 1% (n = 360,000);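 active = compounds causing at least 50% loss of cell viability in the single-dose screen, relative to plate controls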
# FLuc inhib CS: firefly luciferase enzyme inhibitors, primary screen, artefact control for luciferase-based inhibitor screens, biochemical, luminescence, ATPLite; Luciferin 4-monooxygenase (Photinus pyralis), P08659; 10 min; inhibition, % at 10 µM; actives 1.5% (n = 200,000);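 active = inhibition above about 50% when tested at 10 µM, limit read from the data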
# Target sequence (P08659 whole entry, looked up): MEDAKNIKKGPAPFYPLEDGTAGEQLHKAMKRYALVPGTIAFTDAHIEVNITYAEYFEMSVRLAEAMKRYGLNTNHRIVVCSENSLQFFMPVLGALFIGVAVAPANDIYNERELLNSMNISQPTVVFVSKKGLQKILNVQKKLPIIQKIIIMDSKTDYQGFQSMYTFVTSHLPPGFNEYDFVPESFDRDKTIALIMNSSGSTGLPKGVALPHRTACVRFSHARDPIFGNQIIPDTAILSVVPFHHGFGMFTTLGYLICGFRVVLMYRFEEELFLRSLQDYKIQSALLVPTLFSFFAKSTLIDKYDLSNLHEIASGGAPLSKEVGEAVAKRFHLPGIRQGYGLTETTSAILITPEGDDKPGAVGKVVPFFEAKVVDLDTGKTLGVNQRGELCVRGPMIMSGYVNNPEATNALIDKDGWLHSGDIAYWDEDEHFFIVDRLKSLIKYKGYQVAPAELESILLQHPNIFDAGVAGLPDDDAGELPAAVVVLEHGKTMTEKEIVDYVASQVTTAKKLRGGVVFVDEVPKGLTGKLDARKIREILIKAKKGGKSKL
# FLuc act counter: FLuc activators, initial screening, artefact control for FLuc-dependent activation tests, biochemical, ATPlite luminescence; ATPlite luciferase biochemical, 10 min; 0 = ATP-free wells, 1 = DMSO control; activation factor at 10 µM; 200,000 tested, under 10 active; AID 1027, 2008;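 active = luciferase activation factor, scaled between plate controls, of at least 2 with compound at 10 µM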
#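 test system = cell-free luciferase reagent | medium = PBS as buffer for the ATP substrate | dosing = test compounds dosed from 2 mM stocks in 100% DMSO | incubation = 10 min at ambient temperature | detection = luminescence measurement of luciferase light output | benchmarks = low control with PBS replacing ATP, high control enzyme plus ATP without compound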
# PPC-1+TRAIL kill: compounds killing PPC-1 cancer cells with TRAIL present, primary screen, TRAIL potentiator project, ATPLite luminescence, uHTS | PPC-1 cells + TRAIL, ATPLite viability luminescence | cell killing (% activity), % at 4 µM or 5 µM | actives 0.41% (n = 220,000);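 active = cell killing above 50% in the first pass at 4 µM, then a duplicate retest at 5 µM averaging 50% or more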;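 also: plate controls were cells with TRAIL plus DMSO for no effect and medium-only wells lacking cells for full effect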
# NF-kB neuron act: activators of NF-kB expression in neurons, primary screen, cell-based, HTS; human neuronal cells, NF-kB reporter expression; hits give high values; fold change at 12.5 µM; actives 1.6% (n = 190,000); in the data active = fold change above about 3.3
# Numbers without * were called inactive; · = not tested or not shown. A selection: hits, their analogues and other compounds. The true share with any hit is near 2.2%.
SMILES,APP 5'UTR act,TRAIL sens C8,FLuc inhib CS,FLuc act counter,PPC-1+TRAIL kill,NF-kB neuron act
O=C(CCl)N1c2ccccc2SCC1c1ccccc1 (stereo unspecified),·,82.7*,·,·,·,·
CC(=O)c1ccc(OCCCC(=O)Nc2ccc(S(=O)(=O)N3CCOCC3)cc2)cc1,·,-3.1,·,·,·,·
COc1ccc(CN(C)C[C@H]2OCc3cnnn3CCCC(=O)N([C@H](C)CO)C[C@@H]2C)cc1,·,1.8,·,·,·,·
O=c1c2ccccc2ncn1CCCOc1ccccc1[N+](=O)[O-],90.6,18.3,7.3,0.9,-14.2,2.07
Cc1cc(C(=O)COC(=O)c2cccc(S(=O)(=O)N(C)C)c2)c(C)n1CC1CCCO1 (stereo unspecified),·,62.2*,·,·,·,·
COc1cccc(NC(=O)/C=C/c2ccco2)c1,73.5,6.1,44.9,0.6,11.3,3.72*
Clc1ccc(-c2cnc(Oc3ccccc3)nc2)cc1,137.9*,14.9,10.5,0.9,22.0,2.35
CCOc1ccccc1NC1=NC2CS(=O)(=O)CC2S1 (stereo unspecified),·,19.8,·,·,2.2,·
CC1(Cc2ccc(OC(F)(F)F)cc2)C(=O)Nc2ccc(S(=O)(=O)NC3CCCCC3)cc21 (stereo unspecified),·,63.7*,·,·,·,·
Nc1ccc(-c2nc3ccc([N+](=O)[O-])cc3[nH]2)cc1,72.2,17.6,-9.2,1.1,1.7,7.06*
CC(C)N1CC(C(=O)Nc2ccc(C#N)cc2)CC1=O (stereo unspecified),·,-10.1,·,·,·,·
Cc1ccc(Cn2ccc(NC(=O)c3noc4c3CCCCC4)n2)cc1,-2.4,2.5,0.5,1,3.2,1.3
O=[N+]([O-])c1cccnc1N/N=C/c1ccccc1O,-8.3,50.7*,-0.1,1,20.3,1.84
CCCc1c(C(=O)N/N=C/C2CC=CCC2)nnn1-c1nonc1N (stereo unspecified),·,-14.9,·,·,·,·
CSC(=S)N/N=C(\C)c1ccccc1,-3.1,-0.7,-6.0,1.1,-2.7,5.94*
CCc1ccc(C(=O)Nc2nc(C)cs2)s1,·,36.2,·,·,·,·
CCCCCCCC(=O)OCC(O)CO (stereo unspecified),-2.0,-0.9,-5.4,1.1,14.9,1.13
CCN1CCN(c2ccc(S(=O)(=O)N3CCCCC3)cc2NC(=O)/C=C/c2ccc(OC(F)F)cc2)CC1,·,56.4*,·,·,·,·
Cc1ccc2nc(Cl)c3nnnn3c2c1,-25.6,61.5*,-1.4,1,18.2,0.29
CC(C)OC(=O)CSc1nc2cc3c(cc2cc1C#N)OCO3,84.0,2.4,-8.8,1.1,27.1,1.35
O=C(Nc1ccc2c(c1)OCCO2)c1cccc(Cl)c1,·,37.7,·,·,·,·
CCOC(=O)c1sc2nc(N3CCOCC3)c3c(c2c1N)CC(C(C)C)OC3 (stereo unspecified),-10.9,-7.6,-5.8,1.1,-2.0,1.24
Clc1ccc(Nc2ncnc3c2cnn3-c2ccccc2)cc1,51.1,26.9,-4.2,1,15.7,2.35
Cn1cccc1C(=O)NC(=O)COC(=O)C12CC3CC(CC(O)(C3)C1)C2,34.3,2.0,57.3*,0.4,-11.4,0.43
COc1ccc2nc(/N=C/c3c(C)[nH]n(-c4ccc(C)cc4)c3=O)sc2c1,36.6,19.1,59.0*,0.4,17.0,1.14
SMILES,APP 5'UTR act,TRAIL sens C8,FLuc inhib CS,FLuc act counter,PPC-1+TRAIL kill,NF-kB neuron act
CC(C)Oc1cccc(-c2cc(C(=O)NC(=S)N(C)c3ccccc3C(=O)O)c3ccccc3n2)c1,1.5,33.1,64.0*,0.4,27.5,1.33
O=C(c1cc(-c2ccc(F)cc2)on1)N1CCCCCC1,·,15.7,·,·,·,·
COc1ccc(NC(=O)c2cccc3c2C(=O)c2ccc(-c4ccc(F)cc4OCc4ccccc4)cc2S3(=O)=O)cc1,·,59.0*,·,·,·,·
O=C(Nc1cccc(Oc2ccc(C(=O)O)c(C(=O)O)c2)c1)c1ccc(-c2ccccc2)cc1,·,54.3*,·,·,25.0,·
COc1cc(SC)ccc1C(=O)Nc1ncc(Cl)cc1Cl,142.0*,21.2,26.6,0.7,39.5,3.78*
O=C(COCc1cc(-c2ccc3c(c2)OCO3)on1)Nc1cccnc1,·,-23.2,·,·,·,·
CCCc1cc(C(=O)Nc2cc(Br)ccc2O)no1,23.0,-0.2,2.8,1,-2.2,5.49*
Cc1nn2cc(-c3ncc(C(F)(F)F)cc3Cl)cnc2c1Br,504.7*,12.2,25.5,0.7,36.8,0.92
N/C(=N\OC(=O)c1ccccc1Cl)c1ccccc1,166.1*,65.5*,93.6*,0.1,32.8,7.68*
O=C(O)c1ccccc1-c1ccccc1C(=O)Nc1ccc2c(c1)CCC2,·,10.5,·,·,·,·
Cc1oc(-c2cccc(Cl)c2)nc1CN1CCC(C(=O)NCCCN2CC(C)CC(C)C2)CC1 (stereo unspecified),·,54.4*,·,·,·,·
O=C(NC1CCCC1)c1nc(-c2ccco2)oc1-c1ccccc1,·,-4.5,·,·,·,·
O=C(Nc1ccc2c(c1)OCCO2)c1ccccc1,·,50.6*,·,·,·,·
O=C1CCCC2=C1C(c1ccc(O)cc1)c1c(ccc3ccccc13)N2 (stereo unspecified),202.5*,-8.3,0.8,1,8.6,0.89
Cc1ccc(-c2cc(C(=O)n3cnc4ccccc43)c3ccccc3n2)cc1C,12.2,66.7*,68.8*,0.3,47.9,1.54
Cc1ccc(NC(=O)CN(Cc2ccccc2)S(C)(=O)=O)cc1C,1.8,-7.8,-4.9,1,-11.6,0.95
O=C(/C=C/c1ccc2c(c1)OCO2)Nc1nc2ccccc2s1,156.3*,27.5,20.8,0.8,17.2,1.14
Cc1ccc(C)c(C(=O)Nc2nc3ccccc3[nH]2)c1,·,0.9,·,·,·,·
CCOC(=O)c1c(C)[nH]c(C(=O)COC(=O)CCSc2ccccc2)c1C,38.6,-4.8,-2.9,1,13.1,1.17
Cc1ccc(-n2ncc(Br)c(Br)c2=O)cc1,-94.5,1.1,8.0,0.9,20.5,0.15
Clc1ccc2oc(-c3ccccn3)nc2c1,123.9,28.4,69.2*,0.3,45.8,3.09
Cc1ccc(NCc2nnc(SCC(=O)O)n2-c2ccc(C)cc2)cc1,-1.1,-7.6,81.8*,0.2,·,1.23
Cc1ccc2nc(-c3ccc(NC(=S)NC4CC(C)(C)NC(C)(C)C4)cc3)sc2c1,167.8*,24.6,13.1,0.9,16.2,1.26
CCCCNC(=O)c1cn(C)c2ccc(S(=O)(=O)N3CC(C)CC(C)C3)cc2c1=O (stereo unspecified),·,56.5*,·,·,·,·
Cc1ccc(CNc2ccc3c(c2)ncn3C)cc1,106.7,-4.5,2.7,1,-16.6,3.27
SMILES,APP 5'UTR act,TRAIL sens C8,FLuc inhib CS,FLuc act counter,PPC-1+TRAIL kill,NF-kB neuron act
COc1ccc(-c2cn(CCC(=O)O)c(C)n2)cc1,·,12.2,·,·,·,·
CCN(CC(=O)Nc1ccc2c(c1)OCCO2)C(=O)/C=C/c1ccccc1,-9.4,1.1,0.3,1,21.6,1.55
CCOC(=O)c1sc(NC(=O)CSc2nc3c(cc2C#N)CCCCC3)c(C#N)c1C,1.9,23.6,-2.3,1,13.8,1.2
COc1cccc(-c2cc(C(=O)O)no2)c1,1.9,-4.7,-3.1,1,-1.6,1.08
N/C(Cc1ccc(Cl)cc1)=N\OC(=O)c1ccc2ccccc2c1,-3.1,95.0*,-0.1,1,5.7,1.32
O=C(O)c1cc(-c2ccc3ccccc3n2)nc2ccccc12,·,77.6*,·,·,·,·
